Data set [1] in a line: Relative measure of lipophilicity was determined by using 4'-(9-acridinylamino)-methanesulfonanilide as internal standard. It counts as physicochemical. The following applies: octanol/water. In a few lines:
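Rm determined by liquid-liquid chromatography, with AMSA as internal standard.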

In data set [2] the test system is Mus musculus. The experiment in a line: Optimal dose to achieve the level of activity cited in colon 38 tumors after intraperitoneal administration in mice. The data set is classed as functional. In a few lines: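 BDF1 mice bearing s.c. colon 38 tumors (4-8 mm) given a single i.p. dose of sodium salt in water. Full dose profile run at 1.5-fold intervals. Tumors removed at 24 h for histological necrosis scoring. Optimal dose is the minimum dose in mg/kg reaching the cited activity level.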

For data set [3], the species on record is Mus musculus. The experiment in a line: The compound was evaluated for its ability to cause early haemorrhagic necrosis of colon 38 tumors in mice; Value ranges from 50-90%. It counts as functional. In a few lines: (§1)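 Colon 38 fragments implanted s.c. in BDF1 mice and grown to 4-8 mm diameter. Single i.p. dose of sodium salt in water, escalated in 1.5-fold steps up to 750 mg/kg or the maximum nonlethal dose. Triplicate testing, groups of five mice. Tumors excised after 24 h, formalin-fixed, H&E-stained and scored histologically: ++ for 90-100% necrosis, + for 50-90%, - for consistently <50%.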

For data set [4], the species on record is Mus musculus. The experiment in a line: Ability to cause early haemorrhagic necrosis of colon 38 tumors in mice. Further details: concentration or dose not given beside the values. It counts as functional. Put shortly:
as §1

A short description of data set [5]: Range of dose (highest nontoxic to minimum effective) over which 50-90% necrosis was achieved in mice. Also noted: unit not given here. In a few lines:
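Single i.p. dose of sodium salt in water to BDF1 mice bearing s.c. colon 38 tumors. Doses escalated 1.5-fold. Tumor necrosis read histologically at 24 h. Range recorded from highest nontoxic to minimum effective dose giving 50-90% necrosis, only where activity occurred at more than one dose level.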

In the case of `CN(C)CCOC(=O)Cc1cccc2c(=O)c3ccccc3oc12`, the Rm in data set [1] was -0.24. Also, the OD in the data set with Mus musculus [2] worked out at 330 mg/kg. In the data set filed under Mus musculus [3], this compound returned an Activity of 90%.

In data set [1], `O=C(O)C(F)c1cccc2c(=O)c3ccccc3oc12` (configuration not stated) yielded a Rm of 0.75. The compound also gave an OD in the data set on Mus musculus [2] of 750 mg/kg. Also, the Activity in the data set filed under Mus musculus [4] is reported as less than 50%.

In data set [1], `O=c1c2ccccc2oc2c(CS(=O)(=O)O)cccc12` yielded a Rm of -0.59. In the data set on Mus musculus [2], this compound registered an OD of 330 mg/kg. Besides, the Activity in the data set filed under Mus musculus [4] is recorded as less than 50%.

In turn, `COC(C(=O)O)c1cccc2c(=O)c3ccccc3oc12` (configuration not stated) yielded a Rm in data set [1] of 0.49. The compound further yielded an OD with Mus musculus [2] of 750 mg/kg. The compound also showed an Activity in the data set listed under Mus musculus [4] of less than 50%.

With `O=c1c2ccccc2oc2c(CP(=O)(O)O)cccc12`, the Rm in data set [1] was -0.48. The compound also registered an OD in the data set with Mus musculus [2] of 750 mg/kg. The same compound registered an Activity in the data set listed under Mus musculus [4] of less than 50%.

On to `CC(C(=O)O)c1cccc2c(=O)c3ccccc3oc12` (configuration not stated), for which the Rm in data set [1] was found to be 0.85. The OD in the data set with Mus musculus [2] amounted to 500 mg/kg. For the same compound, the Activity in the data set listed under Mus musculus [4] is greater than 90%. Besides, in data set [5], the Range amounted to 500.

`CN(C)CCNC(=O)Cc1cccc2c(=O)c3ccccc3oc12` gave a Rm in data set [1] of -0.27. The same compound came in with an OD in the data set with Mus musculus [2] of 750 mg/kg. In the data set listed under Mus musculus [3], this compound returned an Activity of 90%.

With `Cc1cccc2c(=O)c3cccc([C@H](C)C(=O)O)c3oc12`, in the data set with Mus musculus [2], the OD was 65 mg/kg. Moreover, the Activity in the data set listed under Mus musculus [4] is listed as greater than 90%.

For `O=C(O)C(O)c1cccc2c(=O)c3ccccc3oc12` (configuration not stated), the Rm in data set [1] is given as 0.04. Besides, in the data set on Mus musculus [2], the OD stood at 750 mg/kg. Besides, the Activity in the data set filed under Mus musculus [3] worked out at 90%.

With `O=C(O)Cc1cccc2c(=O)c3ccccc3oc12`, in data set [1], the Rm is listed as 0.64. In addition, the OD in the data set on Mus musculus [2] was found to be 220 mg/kg. This compound came in with an Activity in the data set listed under Mus musculus [4] greater than 90%.

In the data set on Mus musculus [2], `Cc1cccc2c(=O)c3cccc([C@@H](C)C(=O)O)c3oc12` displayed an OD of 220 mg/kg. Also, the Activity in the data set filed under Mus musculus [4] was greater than 90%. Moreover, the Range in data set [5] worked out at 220.

In data set [1], `O=C(O)CCc1cccc2c(=O)c3ccccc3oc12` yielded a Rm of 0.7. This compound also gave an OD in the data set on Mus musculus [2] of 500 mg/kg. The compound further had an Activity in the data set listed under Mus musculus [3] of 90%.

For `O=C(Cc1cccc2c(=O)c3ccccc3oc12)NS(=O)(=O)c1ccccc1`, the Rm in data set [1] is 0.51. For the same compound, the OD in the data set with Mus musculus [2] turned out to be 750 mg/kg. The same compound had an Activity in the data set listed under Mus musculus [4] of less than 50%.

In data set [1], `O=C(O)COc1cccc2c(=O)c3ccccc3oc12` returned a Rm of 0.21. The OD in the data set on Mus musculus [2] amounted to 750 mg/kg. In the data set listed under Mus musculus [4], the Activity was less than 50%.

As to `N=C(N)SCc1cccc2c(=O)c3ccccc3oc12`, the Rm in data set [1] is -0.2. Besides, in the data set with Mus musculus [2], the OD came out at 220 mg/kg. Also, in the data set listed under Mus musculus [4], the Activity was less than 50%.

`Cc1ccc2c(=O)c3cccc(CC(=O)O)c3oc2c1C` [VADIMEZAN] returned a Rm in data set [1] of 0.49. The compound also showed an OD with Mus musculus [2] of 30 mg/kg. The compound also registered an Activity in the data set listed under Mus musculus [4] greater than 90%. In data set [5], this compound displayed a Range of 30.

Compound `Cc1cccc2c(=O)c3cccc(C(C)C(=O)O)c3oc12` (configuration not stated) gave a Rm in data set [1] of 0.88. Moreover, the OD in the data set on Mus musculus [2] worked out at 150 mg/kg. The Activity in the data set listed under Mus musculus [4] is given as greater than 90%. In data set [5], this compound gave a Range of 150.

For `CCOP(=O)(O)Cc1cccc2c(=O)c3ccccc3oc12`, in data set [1], the Rm is listed as -0.04. In the data set with Mus musculus [2], the OD was 750 mg/kg. Besides, in the data set filed under Mus musculus [4], the Activity was less than 50%.

`NC(C(=O)O)c1cccc2c(=O)c3ccccc3oc12` (configuration not stated) registered a Rm in data set [1] of -0.53. The compound also registered an OD in the data set with Mus musculus [2] of 750 mg/kg. In the data set filed under Mus musculus [3], this compound yielded an Activity of 90%.

On to `O=C(O)c1cccc2c(=O)c3ccccc3oc12`, for which the Rm in data set [1] amounted to 0.49. The OD with Mus musculus [2] was found to be 220 mg/kg. The Activity in the data set listed under Mus musculus [4] is on record as less than 50%.

For the origin of these results see ChEMBL document CHEMBL1125811, “Potential antitumor agents. 63. Structure-activity relationships for side-chain analogues of the colon 38 active agent 9-oxo-9H-xanthene-4-acetic acid” (J Med Chem, 1991).
